Measurements reported in ChEMBL document CHEMBL1126572, “Synthesis and pharmacological activity of a series of dihydro-1H-pyrrolo[1,2-a]imidazole-2,5(3H,6H)-diones, a novel class of potent cognition enhancers” (J Med Chem, 1993).

Assays:
Rattus norvegicus [1] = experiment: Tested for efficiency in responding in radial maze test in rat on the day before treatment at 1 mg/kg sc along with Scopolamine at 50 ug/kg sc; assay type: functional; details: route subcutaneous
Method in brief: (§1)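 Male Wistar rats (2 months old, 250 g), food-restricted to 80-85% body weight, were trained daily in an eight-arm radial maze to criterion (≤9 choices on 3 consecutive days). Scopolamine was given sc 60 min before testing and the test drug sc in saline 90 min before. Treatments were ≥3 days apart with retraining. Efficiency was scored as 8/total choices × 100.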

Rattus norvegicus [2] = experiment: Percent reversal of scopolamine-induced amnesia rat following 1.0 mg/kg i.p.; assay type: functional; details: route intraperitoneal
Method in brief: (§2)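 Male Wistar rats, 200–220 g, acclimatised ≥1 week; one-trial step-through passive avoidance in two-compartment box with electrifiable grid floor. Scopolamine hydrobromide 0.66 mg/kg sc 60 min before learning, test compound or vehicle 30 min before scopolamine; 45 rats per experiment split into saline, scopolamine and treated groups. % amnesia reversal computed from group retention; Fisher's exact test versus scopolamine group.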

Rattus norvegicus [3] = experiment: Percent reversal of scopolamine-induced amnesia rat following 10 mg/kg i.p.; assay type: functional; details: route intraperitoneal; method in brief: as §2
Rattus norvegicus [4] = experiment: Percent reversal of scopolamine-induced amnesia rat at 10 mg/kg po; assay type: functional; method in brief: as §2
Rattus norvegicus [5] = experiment: Tested for running time in radial maze test in rat on the day before treatment at 1 mg/kg sc along with Scopolamine at 50 ug/kg sc; assay type: functional; details: route subcutaneous
Method in brief: (§3)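 Eight-arm radial maze in male Wistar rats (2 months old, 250 g) held at 80-85% body weight and trained to ≤9 choices for 3 consecutive days. Scopolamine was given sc 60 min pre-test and the drug sc in isotonic saline 90 min pre-test. Position was video-tracked. Mean running time (s) was total task time divided by number of choices.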

Rattus norvegicus [6] = experiment: Percent reversal of scopolamine-induced amnesia rat at 30 mg/kg po; assay type: functional; method in brief: as §2
Rattus norvegicus [7] = experiment: Percent reversal of scopolamine-induced amnesia rat at 1.0 mg/kg po; assay type: functional; method in brief: as §2
Rattus norvegicus [8] = experiment: Tested for efficiency in responding in radial maze test in rat on the day of treatment at 1 mg/kg sc along with Scopolamine at 50 ug/kg sc; assay type: functional; details: route subcutaneous; method in brief: as §1
Rattus norvegicus [9] = experiment: Tested for running time in radial maze test in rats on the day of treatment at 1 mg/kg sc along with Scopolamine at 50 ug/kg sc; assay type: functional; details: route subcutaneous
Method in brief: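 Male Wistar rats (2 months, 250 g) food-restricted to 80–85% body weight, trained in eight-arm radial maze to criterion (≤9 choices, 3 consecutive days). Scopolamine 50 μg/kg sc 60 min and compound (saline, 2 mL/kg) 90 min before test; mean running time = total running time/total choices, video-tracked; compared with performance on days before and after treatment.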

Rattus norvegicus [10] = experiment: Percent reversal of scopolamine-induced amnesia rat at 0.3 mg/kg ip; assay type: functional; details: route intraperitoneal; method in brief: as §2
Rattus norvegicus [11] = experiment: Percent reversal of scopolamine-induced amnesia rat at 0.3 mg/kg po; assay type: functional; method in brief: as §2
Rattus norvegicus [12] = experiment: Tested for efficiency in responding in radial maze test in rat on the day after treatment at 1 mg/kg sc along with Scopolamine at 50 ug/kg sc; assay type: functional; details: route subcutaneous
Rattus norvegicus [13] = experiment: Tested for running time in radial maze test in rat on the day after treatment at 1 mg/kg sc along with Scopolamine at 50 ug/kg sc; assay type: functional; details: route subcutaneous; method in brief: as §3
Rattus norvegicus [14] = experiment: Percent reversal of scopolamine-induced amnesia rat at 0.1 mg/kg ip; assay type: functional; details: route intraperitoneal; method in brief: as §2
[15] = Basicity was assessed from pKB; assay type: ADME
Rattus norvegicus [16] = experiment: Tested for running time in radial maze test in rat on the day of treatment at 1 mg/kg sc along with Scopolamine at 50 ug/kg sc; assay type: functional; details: route subcutaneous; method in brief: as §3

| Structure (SMILES) | Reversal (Rattus norvegicus [2]) [%] | Reversal (Rattus norvegicus [3]) [%] | Reversal (Rattus norvegicus [4]) [%] | Reversal (Rattus norvegicus [7]) [%] | Reversal (Rattus norvegicus [10]) [%] | further results |
| --- | --- | --- | --- | --- | --- | --- |
| O=C1CN2C(=O)CCC2N1 (stereo not drawn) [DIMIRACETAM] | 68 | 70 | 60 | 75 | 16 | Efficiency (Rattus norvegicus [1]): 96.3%; Time (Rattus norvegicus [5]): 16.6 s; Reversal (Rattus norvegicus [6]): 40%; Efficiency (Rattus norvegicus [8]): 75.6%; Time (Rattus norvegicus [9]): 34.6 s; Reversal (Rattus norvegicus [11]): 28%; Efficiency (Rattus norvegicus [12]): 88.6%; Time (Rattus norvegicus [13]): 19.6 s |
| O=C1CN2C(=O)CCC2(C(=O)O)N1 (stereo not drawn) | 14 | 53 | 33 | 1 |  |  |
| O=C1NC2CCC(=O)N2C1CO (stereo not drawn) | 38 |  | 42 | 0 | 30 | Reversal (Rattus norvegicus [14]): 3%; Reversal (Rattus norvegicus [6]): 0% |
| CCOC(=O)C12CCC(=O)N1CC(=O)N2 (stereo not drawn) | 25 | 62 | 0 | 0 |  |  |
| NC(=O)C12CCC(=O)N1CC(=O)N2 (stereo not drawn) | 62 | 38 | 0 | 0 | 38 |  |
| O=C1CN2C(=O)CCCC2N1 (stereo not drawn) | 27 | 27 | 0 | 0 |  |  |
| CC1C(=O)NC2(C)CCC(=O)N12 (racemic) |  |  |  |  |  | Reversal (Rattus norvegicus [2]; 1 mg/kg): 38%; Reversal (Rattus norvegicus [3]; 10 mg/kg): 0%; Reversal (Rattus norvegicus [4]; 10 mg/kg): 42%; Reversal (Rattus norvegicus [7]; 1 mg/kg): 17%; Reversal (Rattus norvegicus [10]; 0.3 mg/kg): 30% |
| O=C1CN2C(=O)CCCCC2N1 (stereo not drawn) | 22 | 12 |  |  |  |  |
| CC1C(=O)NC2CCC(=O)N21 (racemic) | 38 | 38 | 33 | 9 |  |  |
| NC(=O)CN1CC(O)CC1=O (stereo not drawn) [OXIRACETAM] | 12 | 53 | 27 |  |  | Reversal (Rattus norvegicus [6]): 69% |
| NC(=O)CNCc1ccccc1 |  |  |  |  |  | pKB [15]: 7.2 |
| CC(=O)N1C(=O)CN2C(=O)CCC21 (stereo not drawn) | 0 | 0 |  |  |  |  |
| NC(=O)CN1C(=O)CN2C(=O)CCC12 (stereo not drawn) | 49 | 62 | 9 | 0 |  |  |
| O=C1NC2CCC(=O)N2[C@@H]1Cc1ccccc1 (stereo partly drawn) | 19 | 0 |  |  | 42 | Reversal (Rattus norvegicus [14]): 15% |
| CCOC(=O)CN1C(=O)CN2C(=O)CCC12 (stereo not drawn) | 3 | 0 |  |  |  |  |
| CC(C)CC1C(=O)NC2CCC(=O)N21 (stereo not drawn) | 3 | 0 |  |  |  |  |
| CN1[C@@H]2C[C@@H](OC(=O)[C@H](CO)c3ccccc3)C[C@H]1[C@@H]1O[C@@H]12 [SCOPOLAMINE] |  |  |  |  |  | Efficiency (Rattus norvegicus [1]): 87.3%; Time (Rattus norvegicus [5]): 14.3 s; Efficiency (Rattus norvegicus [8]): 63.9%; Time (Rattus norvegicus [16]): 34.6 s; Efficiency (Rattus norvegicus [12]): 83.9%; Time (Rattus norvegicus [13]): 19.6 s |
| C[C@H]1C(=O)NC2CCC(=O)N21 (stereo partly drawn) | 52 | 3 |  |  | 0 |  |
| O=C1CCC2N1CC(=O)N2C(=O)OCc1ccccc1 (stereo not drawn) | 31 | 12 |  |  |  |  |
| O=C1NC2CCC(=O)N2[C@H]1Cc1ccccc1 (stereo partly drawn) | 53 | 0 | 0 | 42 | 53 | Reversal (Rattus norvegicus [14]): 0%; Reversal (Rattus norvegicus [6]): 7%; Reversal (Rattus norvegicus [11]): 0% |
| CC12CCC(=O)N1CC(=O)N2 (stereo not drawn) | 40 | 46 | 0 |  | 0 | Reversal (Rattus norvegicus [6]): 26% |
| CC1C(=O)NC2(C)CCC(=O)N12 (stereo in doubt; 18 (S)) |  |  |  |  |  | Reversal (Rattus norvegicus [2]; 1 mg/kg): 65%; Reversal (Rattus norvegicus [3]; 10 mg/kg): 44%; Reversal (Rattus norvegicus [4]; 10 mg/kg): 26%; Reversal (Rattus norvegicus [6]): 37%; Reversal (Rattus norvegicus [7]; 1 mg/kg): 21%; Reversal (Rattus norvegicus [10]; 0.3 mg/kg): 10% |
| CCN1C(=O)CN2C(=O)CCC12 (stereo not drawn) | 0 | 0 |  |  |  |  |
